How the values were obtained:
[1] = Part II multiple ascending-dose pharmacokinetics; type: in vivo, human; details: part II, 300 mg oral on Days 1, 3, 5, N 6; for AUCt / AUC∞ / Accumulation Index / C max / CL / V z/F_obs / t ½ / λz: mean ± SD
How it was run: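 Four panels of eight (six drug, two placebo) were dosed orally, fasted, with 100, 150, 200 or 300 mg on Days 1, 3 and 5. Blood was taken pre-dose and at 0.5–36 h after the Day 1 and Day 5 doses, pre-dose and 12, 24 and 36 h after Day 3, and 48 and 72 h after Day 5. Diluted-blood LC-MS/MS (LLOQ 2 ng/mL). Accumulation index was derived.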

[2] = beagle dogs, oral route; cited from earlier work
[3] = system: serum erythropoietin (EPO), hemoglobin, hematocrit, reticulocyte count; assay: Part II pharmacodynamics; type: in vivo, human; details: for serum EPO C max: placebo 11.0 mIU/L
How it was run: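 Serum EPO, hemoglobin, hematocrit and reticulocyte count were measured in blood taken before and after oral dosing. Regimens: part I single fasted doses 10–300 mg vs placebo; part II 100–300 mg on Days 1, 3, 5 vs placebo; part III single 150 mg, fasted vs fed, men and women. EPO expressed baseline-corrected. Post-dose vs baseline compared by paired two-sided t test, α = 0.05.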

[4] = Part II urinary recovery of ZYAN1; type: in vivo, human; details: urine
How it was run: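 Urine collected pre-dose and over 0–12, 12–24, 24–36 and 36–48 h: after the single dose (10–300 mg, part I) or after each alternate-day dose on Days 1, 3 and 5 (part II). Total volume recorded; 5 mL aliquots stored at –80 ± 10 °C. Acetonitrile precipitation and LC-MS/MS with analog internal standard, urine calibration 2–5000 ng/mL, LLOQ 2 ng/mL. Amount and percentage of dose recovered calculated.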

cytochrome P450 (CYP) = details: cited from earlier work
hemoglobin levels = details: cited from earlier work
[5] = after oral dosing across the species tested; cited from earlier work
Part I safety assessment = type: in vivo, human
How it was run: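 Safety monitored under ICH-GCP in each part (single 10–300 mg; alternate-day 100–300 mg; 150 mg fasted/fed crossover). Assessments: adverse events coded with MedDRA version 18.0, clinical examinations, frequent vital signs, 12-lead ECGs, clinical laboratory tests, and continuous ECG for 24 h post-dose in parts I and II. Post-dose vs baseline compared by paired two-sided t test, α = 0.05.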

[6] = dogs, cited from earlier work

O=C(O)CNC(=O)c1c(O)c2ccccc2n(OCC2CC2)c1=O [ZYAN1]
AUCt ([1]; Day 1): 118,269.238 ± 28,910.037 h·ng/mL | AUC∞ ([1]; Day 1): 123,020.455 ± 32,873.290 h·ng/mL | Accumulation Index ([1]; Day 1): 1.017 ± 0.011 | C max ([1]; Day 1): 19,286.667 ± 4086.434 ng/mL | CL ([1]; Day 1): 2608.681 ± 641.704 mL/h | V z/F_obs ([1]; Day 1): 29,476.605 ± 6045.099 mL | t ½ ([1]; Day 1): 7.968 ± 1.106 h | λz ([1]; Day 1): 0.088 ± 0.011 h⁻¹ | t max ([1]; Day 5, mean (range) per footnote): 1.75 (1.00–2.00) h | AUCt ([1]; Day 5): 105,472.355 ± 19,487.237 h·ng/mL | AUC∞ ([1]; Day 5): 105,772.678 ± 19,542.028 h·ng/mL | Accumulation Index ([1]; Day 5): 1.033 ± 0.022 | C max ([1]; Day 5): 16,450.000 ± 3422.484 ng/mL | CL ([1]; Day 5): 2992.073 ± 697.789 mL/h | V z/F_obs ([1]; Day 5): 41,797.611 ± 17,743.925 mL | t ½ ([1]; Day 5): 9.445 ± 1.819 h | λz ([1]; Day 5): 0.076 ± 0.015 h⁻¹ | tolerated dose, single-dose study [2]: up to 75 mg/kg | lag in time to EPO C max from pharmacokinetic t max ([3]; multiple dosing, similar to single dosing): 6 to 8 h | serum EPO C max ([3]; part II, 100 mg on Days 1, 3, 5): 14.4 mIU/L | serum EPO C max ([3]; part II, 300 mg on Days 1, 3, 5): 60.5 mIU/L | hemoglobin increase on any timepoint, seen in more subjects than placebo ([3]; part II, higher threshold): > 1.0 gm% | Amount recovered [mean ± SD] ([4]; 100 mg, Day 1): 50.13 ± 14.99 mg | Percentage recovered [mean ± SD] ([4]; 100 mg, Day 1): 50.132 ± 14.998% | Amount recovered [mean ± SD] ([4]; 100 mg, Day 3): 41.00 ± 11.07 mg | Percentage recovered [mean ± SD] ([4]; 100 mg, Day 3): 41.001 ± 11.071% | Amount recovered [mean ± SD] ([4]; 100 mg, Day 5): 50.14 ± 12.16 mg | Percentage recovered [mean ± SD] ([4]; 100 mg, Day 5): 50.137 ± 12.160% | Amount recovered [mean ± SD] ([4]; 150 mg, Day 1): 52.77 ± 6.85 mg | Percentage recovered [mean ± SD] ([4]; 150 mg, Day 1): 35.178 ± 4.566% | Amount recovered [mean ± SD] ([4]; 150 mg, Day 3): 54.64 ± 13.35 mg | Percentage recovered [mean ± SD] ([4]; 150 mg, Day 3): 36.427 ± 8.900% | Amount recovered [mean ± SD] ([4]; 150 mg, Day 5): 44.23 ± 8.18 mg | Percentage recovered [mean ± SD] ([4]; 150 mg, Day 5): 29.488 ± 5.453% | Amount recovered [mean ± SD] ([4]; 200 mg, Day 1): 64.95 ± 25.50 mg | Percentage recovered [mean ± SD] ([4]; 200 mg, Day 1): 32.474 ± 12.749% | Amount recovered [mean ± SD] ([4]; 200 mg, Day 3): 66.09 ± 8.74 mg | Percentage recovered [mean ± SD] ([4]; 200 mg, Day 3): 33.044 ± 4.371% | Amount recovered [mean ± SD] ([4]; 200 mg, Day 5): 75.76 ± 12.76 mg | Percentage recovered [mean ± SD] ([4]; 200 mg, Day 5): 37.880 ± 6.381% | Amount recovered [mean ± SD] ([4]; 300 mg, Day 1): 82.97 ± 35.69 mg | Percentage recovered [mean ± SD] ([4]; 300 mg, Day 1): 27.656 ± 11.899% | Amount recovered [mean ± SD] ([4]; 300 mg, Day 3): 92.22 ± 41.92 mg | Percentage recovered [mean ± SD] ([4]; 300 mg, Day 3): 30.741 ± 13.972% | Amount recovered [mean ± SD] ([4]; 300 mg, Day 5): 99.15 ± 34.40 mg | Percentage recovered [mean ± SD] ([4]; 300 mg, Day 5): 33.050 ± 11.466% | potential for cytochrome P450 (CYP)-mediated drug–drug interactions (cytochrome P450 (CYP)): minimal potential | effective dose for inducing hematopoiesis (hemoglobin levels; alternate dosing pattern for a week): 15 mg/kg | erythropoiesis / hemoglobin levels (hemoglobin levels; repeated dose model, nephrectomized rats and mice): robust increase in erythropoiesis, resulting in normalization of hemoglobin levels | oral absorption and bioavailability [5]: well-absorbed and highly bioavailable | Adverse events (Test) (Part I safety assessment; SAD 25 mg panel): Rhinorrhea, right lower wisdom tooth pain, sore throat | Adverse events (Test) (Part I safety assessment; SAD 50 mg panel): Dizziness, headache, chest pain, Diarrhea, upper respiratory tract infection | Adverse events (Test) (Part I safety assessment; SAD 100 mg panel): Dizziness, headache, lethargy, nausea, throat irritation, increase in AST, hyperkalemia | Adverse events (Test) (Part I safety assessment; SAD 200 mg panel): Back pain | drug-related serious adverse events (Part I safety assessment; all study parts): No drug-related serious adverse events were reported | severity of AEs possibly related to study treatment (Part I safety assessment; part I): grade 1 | subjects with AEs possibly related to study treatment (Part I safety assessment; part I, nine AEs in six subjects, placebo 21%): 14% | tolerability (Part I safety assessment; single and multiple oral ascending doses): well-tolerated | maximum tolerated dose (MTD) ([6]; 1-month toxicity study): 15 mg/kg | no observed adverse effect level (NOAEL) ([6]; 28-day toxicity study): 5 mg/kg
